According to ChEMBL document CHEMBL5126672, “Discovery of κ Opioid Receptor (KOR)-Selective d-Tetrapeptides with Improved In Vivo Antinociceptive Effect after Peripheral Administration” (ACS Med Chem Lett, 2022):
The source made the active and inactive calls. The calls are words filed in the database; no cut-off is given here. Square brackets hold non-standard residues; d marks the D form. Peptide text beside a SMILES is read from it. dNle = CCCC[C@@H](N)C(=O)O

Columns and labels:
[1] = molecular target: T1, Kappa-type opioid receptor (Cavia porcellus, UniProt P41144); assay: Displacement of [3H]-HS665 from KOR in guinea pig brain membranes; format: cell membranes, Membrane
[2] = molecular target: T1, Kappa-type opioid receptor; assay: (§1) Agonist activity at KOR in guinea pig brain membranes assessed as stimulation of [35S]GTPgammaS binding measured after 1 hr by liquid scintillation counting analysis; format: functional, cell membranes, Membrane
Mus musculus [3] = assay: Antinociceptive activity in CD-1 mouse assessed as maximum possible effect at 10 nmol, icv measured after 15 to 120 mins by tail-flick test; format: functional, organism-based; settings: time 15-120 min
Outline: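 Tail flick test in mice after intracerebroventricular injection of 10 nmol/mouse, with vehicle-treated and U50,488H control groups. Antinociception was expressed as maximum possible effect. N = 7 per group.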

Mus musculus [4] = assay: Antinociceptive activity in CD-1 mouse assessed as maximum possible effect at 20 umol/kg, iv measured after 15 to 120 mins by tail-flick test; format: functional, organism-based; settings: dose 20.0 µmol/kg, time 15-120 min
Outline: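 Intravenous dosing at 20 μmol/kg in mice, followed by tail flick testing with antinociception expressed as maximum possible effect. Vehicle-treated animals served as controls. N = 8.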

Mus musculus [5] = assay: Antinociceptive activity in formalin-induced CD-1 mouse model of nociception assessed as reduction in total time spent in paw licking during early phase at 100 nmol, sc pretreated for 15 mins followed by formalin challenge measured up to 10 mins by formalin test; format: functional, organism-based; settings: time 25.0 min
Outline: (§2)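 Subcutaneous injection into the mouse paw at 100 nmol/mouse, given 15 min before formalin challenge. Nociceptive behaviour was scored in the early and late phases against vehicle and U50,488H groups. Analysis used one-way ANOVA with Tukey's multiple comparisons test.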

Mus musculus [6] = assay: Antinociceptive activity in formalin-induced CD-1 mouse model of nociception assessed as reduction in total time spent in paw licking during late phase at 100 nmol, sc pretreated for 15 mins followed by formalin challenge measured after 10 to 40 mins by formalin test; format: functional, organism-based; settings: time 15-55 min; outline: as §2
[7] = Cmax in C57/BL6 mouse plasma at 13.9 mg/kg, iv administered via bolus by LC-MS/MS analysis; format: ADME, organism-based; parameters: dose 13.9 mg/kg, route iv
Outline: (§3)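 Single intravenous bolus given to mice. Plasma concentrations were measured, and noncompartmental analysis gave Cmax, Tmax, t1/2 and AUC extrapolated to infinity. The calibration range was 10–1000 nM, with correlation coefficient >0.99 and the curve fit with 1/x2 weighting.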

[8] = Tmax in C57/BL6 mouse plasma at 13.9 mg/kg, iv administered via bolus by LC-MS/MS analysis; format: ADME, organism-based; outline: as §3
[9] = Half life in C57/BL6 mouse plasma at 13.9 mg/kg, iv administered via bolus by LC-MS/MS analysis; format: ADME, organism-based; outline: as §3
[10] = AUC (infinity) in C57/BL6 mouse plasma at 13.9 mg/kg, iv administered via bolus by LC-MS/MS analysis; format: ADME, organism-based; parameters: time infinity, dose 13.9 mg/kg, route iv; outline: as §3
[11] = Drug uptake in C57/BL6 mouse brain at 13.9 mg/kg, iv administered via bolus by LC-MS/MS analysis; format: ADME, organism-based; settings: in vivo, BLD = below limit of detection
Outline: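 Single intravenous bolus given to mice. Brain homogenates were analysed for drug exposure against a calibration curve spanning 10–1000 nM, fit with 1/x2 weighting.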

[12] = molecular target: Kappa-type opioid receptor (Cavia porcellus) (UniProt P41144); assay: as §1; format: functional, cell membranes; settings: Membrane, filed as agonist, DDE = dose-dependent effect
Kappa-type opioid receptor (Cavia porcellus), sequence (P41144 whole entry): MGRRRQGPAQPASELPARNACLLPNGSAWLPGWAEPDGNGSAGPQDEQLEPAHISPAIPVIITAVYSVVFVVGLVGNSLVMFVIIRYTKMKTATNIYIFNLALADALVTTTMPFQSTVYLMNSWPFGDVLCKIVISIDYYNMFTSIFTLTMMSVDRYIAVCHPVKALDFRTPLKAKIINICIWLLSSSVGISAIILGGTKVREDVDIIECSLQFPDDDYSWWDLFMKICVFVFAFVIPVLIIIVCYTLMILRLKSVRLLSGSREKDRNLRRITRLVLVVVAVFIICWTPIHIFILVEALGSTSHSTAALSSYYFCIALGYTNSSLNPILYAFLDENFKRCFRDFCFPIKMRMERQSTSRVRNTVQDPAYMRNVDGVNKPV

T1 sequence (P41144 whole entry): as above

| SMILES | Ki [1] [nM] | EC50 [2] [nM] | Activity (Mus musculus [3]) | Activity (Mus musculus [4]) | Activity (Mus musculus [5]) | Activity (Mus musculus [6]) | Cmax [7] [nM] | Tmax [8] [min] | half-life [9] [min] | AUC(0-inf) [10] [µM·h] | Drug uptake [11] | Activity [12] |
| --- | --- | --- | --- | --- | --- | --- | --- | --- | --- | --- | --- | --- |
| CCCC[C@@H](NC(=O)[C@@H](Cc1ccc(F)cc1)NC(=O)[C@H](N)Cc1ccccc1)C(=O)N[C@H](CCCNC(=N)N)C(N)=O | 0.92 | 955 | Active | Active | Active | Active | 109 | 15 | 20.6 | 0.0842 | Bld | – |
| CCCC[C@@H](NC(=O)[C@@H](Cc1ccccc1)NC(=O)[C@H](N)Cc1c[nH]c2ccccc12)C(=O)N[C@H](CCCNC(=N)N)C(N)=O | 3.07 | 5.13 | – | – | – | – | – | – | – | – | – | Dde |
| CCCC[C@@H](NC(=O)[C@@H](Cc1ccccc1)NC(=O)[C@H](N)Cc1ccccc1)C(=O)N[C@H](CCCNC(=N)N)C(N)=O (H-[dF][dF][dNle][dR]-NH2) | 2.33 | 26.3 | Active | – | – | – | 93 | 5 | 12.7 | 0.0364 | Bld | – |
| Oc1cccc(CCN(CCc2ccccc2)CC2CCC2)c1 | 1.91 | – | – | – | – | – | – | – | – | – | – | – |
| CCCC[C@@H](NC(=O)[C@@H](Cc1ccccc1)NC(=O)[C@H](N)Cc1ccccc1F)C(=O)N[C@H](CCCNC(=N)N)C(N)=O | 4.35 | 1350 | Active | – | Active | Active | – | – | – | – | – | – |
| CCCC[C@@H](NC(=O)[C@@H](Cc1ccccc1)NC(=O)[C@H](N)Cc1cccc(F)c1)C(=O)N[C@H](CCCNC(=N)N)C(N)=O | 1.28 | 22.4 | Active | Active | Active | Active | – | – | – | – | – | Dde |
| CCCC[C@@H](NC(=O)[C@H]1Cc2ccccc2CN1C(=O)[C@H](N)Cc1ccccc1)C(=O)N[C@H](CCCNC(=N)N)C(N)=O | 3.63 | 7.94 | – | – | – | – | – | – | – | – | – | – |
| CCCC[C@@H](NC(=O)[C@@H](Cc1cccc(F)c1)NC(=O)[C@H](N)Cc1ccccc1)C(=O)N[C@H](CCCNC(=N)N)C(N)=O | 3 | 1860 | Active | – | Active | Active | – | – | – | – | – | Dde |
| CCCC[C@@H](NC(=O)[C@@H](Cc1ccccc1)NC(=O)[C@H](N)Cc1ccc(O)cc1)C(=O)N[C@H](CCCNC(=N)N)C(N)=O | 1.11 | 9550 | – | – | – | – | – | – | – | – | – | Dde |
